Assay outcomes: PubChem BioAssay, several laboratories
UPR CHOP act = activators of apoptotic arm of unfolded protein response (CHOP); CHO-CHOP luciferase reporter, UPR activation, luminescence; percent of tunicamycin response over DMSO baseline; 0.34% of 330,000 active; AID 449763; activation, % at 10 µM;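 active = at 10 µM dose, activation of 40% or more, normalized to positive control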;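 also: 100% = tunicamycin at 10 µg/mL and 0% = DMSO alone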
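Assay system: CHO cells with stable CHOP pathway luciferase reporter; Buffer or medium: F12 plus 10% serum; Times: 16-18 h cell attachment, then 6 h compound exposure, 37 °C; Signal: luciferase luminescence; Read-out basis: percent activation relative to tunicamycin control; Control set: tunicamycin high control, DMSO low control.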
Jurkat NFkB inh = inhibitors of the PMA/ionomycin-induced NF-kB reporter in Jurkat cells; inhibition, % at 4 µM; PMA/ionomycin-induced NF-kB luciferase reporter, luminescence; 0.53% of 330,000 active; in the data active = inhibition above about 50%
XBP1 UPR activ = activators of adaptive arm of unfolded protein response (XBP1) | CHO-XBP1 luciferase reporter, IRE1-XBP1 UPR activation, luminescence; percent of tunicamycin response, DMSO as zero | activation, % at 20 µM | 0.33% of 330,000 active;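 active = versus positive control, 20 µM dose yields 30% or more activation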;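 also: 100% = tunicamycin at 10 µg/mL and 0% = DMSO only wells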
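Signal: luciferase luminescence; Assay system: CHO-XBP1 luciferase reporter cells; Amount: one thousand reporter cells per well; Dosing: 20 µM single concentration, DMSO 1%; Benchmarks: high control tunicamycin 10 µg/mL final, low control DMSO vehicle only; Schedule: 6 h compound exposure at 37 °C, 5% CO2; Evaluation: percent activation relative to tunicamycin reference.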
CHOP inh = inhibitors of CHOP induction in ER stress response | CHO-K1 CHOP-promoter luciferase, tunicamycin-induced, 15-18 h | inhibition, % at 10 µM | 3.8% of 220,000 active | AID 2732;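 active = compounds that reduced the stress-induced luciferase reporter signal by more than about 70% of percent inhibition, limit read from the data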;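 also: 0% = tunicamycin plus vehicle and 100% = wells without tunicamycin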
697 NFkB inh = inhibitors of the PMA/ionomycin-induced NF-kB reporter in 697 B cells; inhibition, % at 4 µM; 697 B-cell NF-kB luciferase reporter, 16 h; 0.33% of 330,000 active; AID 435022; in the data active = inhibition above about 35%
Jurkat NFkB conf = inhibitors of the PMA/ionomycin-induced NF-kB reporter in Jurkat cells, retest; 27% of 2,700 active; inhibition, % at 4 µM; AID 435020; Jurkat NF-kB luciferase, 16 h; shares compounds with Jurkat NFkB inh;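 active = inhibition reaching about 45% at 4 µM in either replicate, limit read from the data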;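 also: plate controls were PMA/ionomycin stimulated DMSO wells for no effect and unstimulated DMSO wells for full effect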
Active calls of the source: *. This is one part of a sample in which hits are shown more often than they occur.

`Cc1ccc(-c2nc3sc4c(c3c(=O)n2N)CC(C)(C)OC4)cc1` gave UPR CHOP act 2, Jurkat NFkB inh -28, XBP1 UPR activ -1, CHOP inh 20 and 697 NFkB inh -38.
Screening O/C(=C\c1ccc2ccccc2n1)c1ccc(O)cc1O returned UPR CHOP act 1, Jurkat NFkB inh -170, XBP1 UPR activ -2, CHOP inh 0, 697 NFkB inh -186 and Jurkat NFkB conf -15.
CCOC(=O)c1c(CN2CCCCC2)n(C)c2cc(Br)c(OC)cc12 was read as UPR CHOP act -1, Jurkat NFkB inh -9, XBP1 UPR activ 0, CHOP inh 47 and 697 NFkB inh -25.
For COc1cc(NC(=O)CSc2nnc3ccccn23)cc(OC)c1 the results were UPR CHOP act 2, Jurkat NFkB inh 2, XBP1 UPR activ -3 and 697 NFkB inh 17.
Screening COc1ccc(OC)c2sc(N(CCCN(C)C)C(=O)c3ccc(S(=O)(=O)N4CCc5ccccc5C4)cc3)nc12 returned UPR CHOP act -9, Jurkat NFkB inh 94*, XBP1 UPR activ -10, 697 NFkB inh 31 and Jurkat NFkB conf 23.
For COc1ccc(-c2ncccc2O)cc1 the results were UPR CHOP act -1, Jurkat NFkB inh -18, XBP1 UPR activ -4, CHOP inh -21 and 697 NFkB inh 18.
`Cc1csc(NC(=O)C2CCN(S(=O)(=O)c3ccc4c(c3)oc(=O)n4C)CC2)n1` gave UPR CHOP act 1, Jurkat NFkB inh 1, XBP1 UPR activ -4, CHOP inh 52 and 697 NFkB inh 21.
Cc1ccc(NC(=O)c2scc3c2CCCC3)cc1 was read as UPR CHOP act 4, Jurkat NFkB inh -231, XBP1 UPR activ -3, CHOP inh 31, 697 NFkB inh -226 and Jurkat NFkB conf -122.
COc1ccc2cc(CN(CC3CCCO3)C(=S)Nc3ccccc3)c(=O)[nH]c2c1 (centres undefined) was read as UPR CHOP act 2, Jurkat NFkB inh 50, XBP1 UPR activ 3, CHOP inh 4, 697 NFkB inh 6 and Jurkat NFkB conf 9.
COc1ccc2nc(NC(=O)c3ccc4ncsc4c3)sc2c1 was read as UPR CHOP act 6, Jurkat NFkB inh -151, XBP1 UPR activ 8, CHOP inh 91*, 697 NFkB inh -203 and Jurkat NFkB conf -48.
CCCCN(C1CCS(=O)(=O)C1)S(=O)(=O)c1ccc(OC)c(OC)c1 (centres undefined) was read as UPR CHOP act -1, Jurkat NFkB inh 1, XBP1 UPR activ -2 and 697 NFkB inh -1.
Screening COc1cc(/C=C2\SC(N3CCC(C)CC3)=NC2=O)ccc1O returned UPR CHOP act -1, Jurkat NFkB inh 61*, XBP1 UPR activ 0, 697 NFkB inh 34 and Jurkat NFkB conf 19.
For C=CCn1c(SCC(=O)NCC(c2ccccc2)N(C)C)nnc1C1CCCCC1 (centres undefined) the results were UPR CHOP act 0, Jurkat NFkB inh 5, XBP1 UPR activ -2 and 697 NFkB inh 10.
CCOC(=O)c1[nH]c(C)c(C(=O)OCC(=O)NC(C)c2ccc(F)cc2)c1C (centres undefined) was read as UPR CHOP act 11, Jurkat NFkB inh 60*, XBP1 UPR activ 3, 697 NFkB inh -69 and Jurkat NFkB conf 51*.
`C=CCc1ccccc1OCC(O)CNC` (centres undefined) gave UPR CHOP act 1, Jurkat NFkB inh -12, XBP1 UPR activ 0, CHOP inh 57 and 697 NFkB inh -7.
For COc1ccc(C(=O)/C=C/Nc2cccc(O)c2)cc1 the results were UPR CHOP act -2, Jurkat NFkB inh -179, XBP1 UPR activ -4, CHOP inh 12, 697 NFkB inh -60 and Jurkat NFkB conf -69.
For Nc1nc(SCc2ccc(Cl)cc2Cl)n[nH]1 the results were UPR CHOP act -2, Jurkat NFkB inh -7, XBP1 UPR activ 0, CHOP inh 28 and 697 NFkB inh 7.
